Results published in ChEMBL document CHEMBL4359831, “Chemoproteomics of an Indole-Based Quinone Epoxide Identifies Druggable Vulnerabilities in Vancomycin-Resistant Staphylococcus aureus” (J Med Chem, 2019).
In brackets after ≈: the same amount, converted by molar mass. Activity calls are given as the source filed them. The calls are words filed in the database; no cut-off is given here.

Experiments:
[1] = tested on: Staphylococcus aureus; experiment: Binding affinity to Staphylococcus aureus ATCC 29213 Thioredoxin at 10 uM in presence of 9-(Pent-4-yn-1-yl)-1a,10a-dihydro-2H-oxireno[2',3':4,5]-benzo[1,2-a]carbazole-2,10(9H)-dione after 1 hr by biotin-azide fluorescence dependent LC-MS/MS-based ABPP assay
Summary of the method: (§1)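 Competitive LC–MS/MS ABPP on S. aureus soluble proteome. Pretreatment 1 h with DMSO, compound (10 μM), comparator (10 μM) or iodoacetamide (10 mM). Chase with alkyne probe (10 μM, 1 h), then Cu-catalysed click with biotin-azide and LC–MS/MS. Targets were proteins at ratio ≤0.1 versus DMSO in the compound and IAM groups and ~1 in the comparator group.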

[2] = tested on: Staphylococcus aureus; experiment: Binding affinity to Staphylococcus aureus ATCC 29213 DAPDC at 10 uM in presence of 9-(Pent-4-yn-1-yl)-1a,10a-dihydro-2H-oxireno[2',3':4,5]-benzo[1,2-a]carbazole-2,10(9H)-dione after 1 hr by biotin-azide fluorescence dependent LC-MS/MS-based ABPP assay; summary of the method: as §1
[3] = tested on: Staphylococcus aureus; experiment: Binding affinity to Staphylococcus aureus ATCC 29213 HxlR family transcriptional regulator at 10 uM in presence of 9-(Pent-4-yn-1-yl)-1a,10a-dihydro-2H-oxireno[2',3':4,5]-benzo[1,2-a]carbazole-2,10(9H)-dione after 1 hr by biotin-azide fluorescence dependent LC-MS/MS-based ABPP assay; summary of the method: as §1
[4] = tested on: Staphylococcus aureus; experiment: Binding affinity to Staphylococcus aureus ATCC 29213 MEP-cytidylyltransferase at 10 uM in presence of 9-(Pent-4-yn-1-yl)-1a,10a-dihydro-2H-oxireno[2',3':4,5]-benzo[1,2-a]carbazole-2,10(9H)-dione after 1 hr by biotin-azide fluorescence dependent LC-MS/MS-based ABPP assay; summary of the method: as §1
[5] = tested on: Staphylococcus aureus; experiment: Antibacterial activity against vancomycin-resistant Staphylococcus aureus SA-HIP-15178 after 16 to 18 hrs by CLSI M07-A10 protocol based dilution method; assay type: functional
[6] = Cytotoxicity against African green monkey Vero cells after 72 hrs by MTT assay; assay type: cell-based; conditions: chlorocebus sabaeus
[7] = tested on: Staphylococcus aureus; experiment: Antibacterial activity against vancomycin-resistant Staphylococcus aureus SA-71080 after 16 to 18 hrs by CLSI M07-A10 protocol based dilution method; assay type: functional
[8] = tested on: Staphylococcus aureus; experiment: Antibacterial activity against vancomycin-resistant Staphylococcus aureus SA-HIP-14300 after 16 to 18 hrs by CLSI M07-A10 protocol based dilution method; assay type: functional
[9] = tested on: Staphylococcus aureus; experiment: Binding affinity to Staphylococcus aureus ATCC 29213 Methionine aminopeptidase at 10 uM in presence of 9-(Pent-4-yn-1-yl)-1a,10a-dihydro-2H-oxireno[2',3':4,5]-benzo[1,2-a]carbazole-2,10(9H)-dione after 1 hr by biotin-azide fluorescence dependent LC-MS/MS-based ABPP assay; summary of the method: as §1
[10] = target: T1, Alkaline phosphatase synthesis transcriptional regulatory protein (Staphylococcus aureus) (UniProt W8TVM3); experiment: Binding affinity to Staphylococcus aureus ATCC 29213 Transcriptional regulator PhoP at 10 uM in presence of 9-(Pent-4-yn-1-yl)-1a,10a-dihydro-2H-oxireno[2',3':4,5]-benzo[1,2-a]carbazole-2,10(9H)-dione after 1 hr by biotin-azide fluorescence dependent LC-MS/MS-based ABPP assay; summary of the method: as §1
T1 sequence (whole entry): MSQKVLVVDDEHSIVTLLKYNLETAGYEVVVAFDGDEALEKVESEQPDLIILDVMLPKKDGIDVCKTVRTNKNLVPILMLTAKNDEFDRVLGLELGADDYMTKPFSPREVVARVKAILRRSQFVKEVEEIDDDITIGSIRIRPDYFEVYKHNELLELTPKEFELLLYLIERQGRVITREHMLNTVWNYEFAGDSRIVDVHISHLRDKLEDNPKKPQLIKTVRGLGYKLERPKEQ

[11] = tested on: Klebsiella pneumoniae; experiment: Antibacterial activity against Klebsiella pneumoniae ATCC BAA-1705 after 16 to 18 hrs by CLSI M07-A10 protocol based dilution method; assay type: functional
[12] = tested on: Staphylococcus aureus; experiment: Antibacterial activity against vancomycin-resistant Staphylococcus aureus SA-HIP-11983 after 16 to 18 hrs by CLSI M07-A10 protocol based dilution method; assay type: functional
[13] = tested on: Staphylococcus aureus; experiment: Antibacterial activity against vancomycin-resistant Staphylococcus aureus AIS100050 after 16 to 18 hrs by CLSI M07-A10 protocol based dilution method; assay type: functional
[14] = tested on: Pseudomonas aeruginosa; experiment: Antibacterial activity against Pseudomonas aeruginosa ATCC 27853 after 16 to 18 hrs by CLSI M07-A10 protocol based dilution method; assay type: functional
[15] = L-cysteine reactivity in pH 7.4 phosphate buffer assessed as compound remaining at 100 uM incubated for 1 hr by HPLC analysis
[16] = tested on: Staphylococcus aureus; experiment: Bactericidal activity against vancomycin-resistant Staphylococcus aureus HIP11714 at 10 times MIC measured up to 24 hrs by time kill assay; assay type: functional, organism-based
[17] = tested on: Enterococcus faecalis; experiment: Antibacterial activity against Enterococcus faecalis B3119 after 16 to 18 hrs by CLSI M07-A10 protocol based dilution method; assay type: functional
[18] = tested on: Staphylococcus aureus; experiment: Binding affinity to Staphylococcus aureus ATCC 29213 Transcriptional regulator at 10 uM in presence of 9-(Pent-4-yn-1-yl)-1a,10a-dihydro-2H-oxireno[2',3':4,5]-benzo[1,2-a]carbazole-2,10(9H)-dione after 1 hr by biotin-azide fluorescence dependent LC-MS/MS-based ABPP assay; summary of the method: as §1
[19] = tested on: Escherichia coli; experiment: Antibacterial activity against Escherichia coli ATCC 25922 after 16 to 18 hrs by CLSI M07-A10 protocol based dilution method; assay type: functional
[20] = L-cysteine reactivity in pH 7.4 phosphate buffer assessed as pseudo first order rate constant at 100 uM measured at 10 mins time interval up to 60 mins by HPLC analysis
[21] = tested on: Staphylococcus aureus; experiment: Bactericidal activity against Staphylococcus aureus ATCC 29213 at 1 to 10 times MIC preincubated up to 24 hrs under shaking condition followed by bacterial plating on Tryptic Soy agar and measured after 18 to 20 hrs by time kill assay; assay type: functional, organism-based
[22] = tested on: Staphylococcus aureus; experiment: Binding affinity to Staphylococcus aureus ATCC 29213 MarR family transcriptional regulator at 10 uM in presence of 9-(Pent-4-yn-1-yl)-1a,10a-dihydro-2H-oxireno[2',3':4,5]-benzo[1,2-a]carbazole-2,10(9H)-dione after 1 hr by biotin-azide fluorescence dependent LC-MS/MS-based ABPP assay; summary of the method: as §1
[23] = tested on: Staphylococcus aureus; experiment: Binding affinity to Staphylococcus aureus ATCC 29213 Hydroxyethylthiazole kinase at 10 uM in presence of 9-(Pent-4-yn-1-yl)-1a,10a-dihydro-2H-oxireno[2',3':4,5]-benzo[1,2-a]carbazole-2,10(9H)-dione after 1 hr by biotin-azide fluorescence dependent LC-MS/MS-based ABPP assay; summary of the method: as §1
[24] = tested on: Staphylococcus aureus; experiment: Antibacterial activity against Staphylococcus aureus ATCC 29213 after 16 to 18 hrs by CLSI M07-A10 protocol based dilution method; assay type: functional
Summary of the method: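 MIC against ATCC 29213 determined by a previously described protocol; values in μg/mL.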

[25] = L-cysteine reactivity in pH 7.4 phosphate buffer at 100 uM preincubated for 1 hr followed by mono-bromobimane addition and measured after 30 mins by fluorescence based competition assay

What does the source list for `CC(C)n1c2ccccc2c2ccc3c(c21)C(=O)C1OC1C3=O` (stereo not given)?
Activity [1]: Active; Activity [2]: Active; Activity [3]: Active; Activity [4]: Active; MIC [5]: 0.5 µg/mL (≈ 1.64 µM); CC50 at 72 h [6]: > 25 µg/mL; MIC [7]: 0.5 µg/mL (≈ 1.64 µM); MIC [8]: 0.5 µg/mL (≈ 1.64 µM); Activity [9]: Active; Activity [10]: Active; MIC [11]: 64 µg/mL (≈ 210 µM); MIC [12]: 0.5 µg/mL (≈ 1.64 µM); MIC [13]: 0.5 µg/mL (≈ 1.64 µM); MIC [14]: 64 µg/mL (≈ 210 µM); Activity [15]: 34%; Activity [16]: Active; MIC [17]: 64 µg/mL (≈ 210 µM); Activity [18]: Active; MIC [19]: 64 µg/mL (≈ 210 µM); K [20]: 7.54 ×10⁻² /min; Activity [21]: Active; Activity [22]: Active; Activity [23]: Active; MIC [24]: 0.125 to 0.5 µg/mL (≈ 0.409 to 1.64 µM); Activity [25]: Active
